pIC50: −log10 of the molar value. The source made the active and inactive calls. The calls are words filed in the database; no cut-off is given here.
Assays:
SW480 [1] = assay: Anticancer activity against human SW480 cells expressing GPR120 assessed as inhibition of cell viability measured after 24 hrs by alamar blue assay; assay type: functional, cell-based; conditions: SW480, 24 h
Summary of the method: (§1)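 SW480 seeded 10,000, 5,000 or 2500 cells/well for 24, 48 or 72 h exposure; 9 serial dilutions 100 to 0.39 μM in 0.5% DMSO medium, not replenished during treatment. Read by 6% alamar blue, 3 h, ex 560/em 590 nm. 50% DMSO defined 0%, 0.5% DMSO 100%; IC50 by non-linear regression. 5 replicates, three experiments.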

SW480 [2] = assay: Anticancer activity against human SW480 cells expressing GPR120 assessed as inhibition of cell viability at 100 uM measured after 72 hrs by alamar blue assay relative to control; assay type: functional
Summary of the method: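 SW480 in RPMI1640 + 10% FBS, 37 °C, 5% CO2; seeded 2500 cells/well, exposed 72 h to 100, 10, 1 μM in 0.5% DMSO medium. Medium then replaced by 6% alamar blue, 3 h, fluorescence ex 560/em 590 nm. Six replicates, mean ± SE; viability set relative to vehicle (0.5% DMSO) control.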

SW480 [3] = assay: Anticancer activity against human SW480 cells expressing GPR120 assessed as inhibition of cell viability measured after 72 hrs by alamar blue assay; assay type: functional, cell-based; summary of the method: as §1
SW480 [4] = assay: Anticancer activity against human SW480 cells expressing GPR120 assessed as inhibition of cell viability measured after 48 hrs by alamar blue assay; assay type: functional, cell-based; conditions: SW480, 48 h; summary of the method: as §1
SW480 [5] = assay: Anticancer activity against human SW480 cells transfected with scrambled siRNA assessed as inhibition of cell viability 5 uM measured after 24 hrs by alamar blue assay; assay type: functional, cell-based
Summary of the method: (§2)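 SW480 seeded overnight, transfected with 50 nM human GPR120 27mer siRNA duplex or universal scrambled siRNA duplex (siTran 2.0). Harvested 24 h post-transfection, then exposed to 5 μM, 24 h. Viability read by alamar blue (6%, 3 h, ex 560/em 590 nm). Five replicates, mean ± SE; two-way ANOVA with Tukey test.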

SW480 [6] = assay: Anticancer activity against human SW480 cells transfected with GPR120 siRNA assessed as inhibition of cell viability 5 uM measured after 24 hrs by alamar blue assay; assay type: functional, cell-based; summary of the method: as §2

SMILES	pIC50 (SW480 [1])	pIC50 (SW480 [4])	inhibition at 100 µM (SW480 [2])	Activity (SW480 [3])	Activity (SW480 [5])	Activity (SW480 [6])
O=C1c2cc(S(=O)(=O)Nc3cccc4ccccc34)ccc2-c2ccc(S(=O)(=O)Nc3cccc4ccccc34)cc21	4.58	4.30	> 90%	Active	–	–
O=C(CSc1nc2c(c(=O)n1C1CCCC1)C1(CCCC1)Cc1ccccc1-2)c1ccc(Cl)cc1	4.62	–	–	–	–	–
Cc1ccc(-n2c(SCC(=O)c3ccc(Br)cc3)nc3c(c2=O)C2(CCCC2)Cc2ccccc2-3)cc1	4.59	–	–	–	–	–

Second part, led by results:

pIC50 (SW480 [1])	pIC50 (SW480 [4])	SMILES	inhibition at 100 µM (SW480 [2])	Activity (SW480 [3])	Activity (SW480 [5])	Activity (SW480 [6])
4.16	–	O=C(CSc1nc2c(c(=O)n1CCc1ccccc1)C1(CCCC1)Cc1ccccc1-2)c1ccc(Cl)cc1	–	–	–	–
4.64	–	Cn1c(SCC(=O)c2ccc(Cl)cc2)nc2c(c1=O)C1(CCCC1)Cc1ccccc1-2	–	–	–	–
5.23	–	O=C(CSc1nc2c(c(=O)n1-c1ccccc1)C1(CCCC1)Cc1ccccc1-2)c1ccc(Cl)cc1	–	–	Active	inactive
4.63	4.30	Cc1ccc(-n2c(SCC(=O)c3ccccc3)nc3c(c2=O)C2(CCCC2)Cc2ccccc2-3)cc1	> 90%	Active	–	–
5.17	–	COc1ccc(-n2c(SCC(=O)c3ccc(Cl)cc3)nc3c(c2=O)C2(CCCC2)Cc2ccccc2-3)cc1	–	–	Active	Active

Reference: ChEMBL document CHEMBL4673277, “In silico and in vitro screening for potential anticancer candidates targeting GPR120” (Bioorg Med Chem Lett, 2021)
